OX1R antag-1 – antagonists of human orexin 1 receptor | inhibition, % at 5 µM | CHO/OX1R cells, Fluo-8 calcium fluorescence, orexin A | AID 434989 | 330,000 compounds, 0.43% hits;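 active = inhibition above its plate's threshold, mean inhibition of all tested compounds on the plate plus 3 SD, cut at about 37% in these data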;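 also: 0% = orexin A challenge wells and 100% = SB-334867-A antagonist wells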
Target sequence (O43613 whole entry, looked up): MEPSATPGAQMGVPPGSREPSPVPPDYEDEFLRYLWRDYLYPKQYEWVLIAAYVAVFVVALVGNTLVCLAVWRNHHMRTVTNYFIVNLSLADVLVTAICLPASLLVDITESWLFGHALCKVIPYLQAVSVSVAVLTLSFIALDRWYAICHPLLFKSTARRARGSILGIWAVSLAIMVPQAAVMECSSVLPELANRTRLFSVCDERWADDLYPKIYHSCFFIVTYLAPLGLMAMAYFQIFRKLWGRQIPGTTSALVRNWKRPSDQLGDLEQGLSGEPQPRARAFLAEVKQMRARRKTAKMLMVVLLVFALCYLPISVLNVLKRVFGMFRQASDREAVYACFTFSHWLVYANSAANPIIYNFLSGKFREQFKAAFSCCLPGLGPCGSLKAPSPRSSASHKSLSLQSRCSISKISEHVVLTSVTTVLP
GPR7 antagonist – blocks human GPR7 receptor signaling; 290,000 compounds, 1.1% hits; GPR7-expressing cells, fluorescence antagonist assay; inhibition, % at 4.4 µM; P48145; in the data active = inhibition above about 16%, passing the limit was not always enough;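 also: cells stimulated with the agonist NPW; 0% = agonist with vehicle and 100% = vehicle without agonist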
Target sequence (P48145 whole entry, looked up): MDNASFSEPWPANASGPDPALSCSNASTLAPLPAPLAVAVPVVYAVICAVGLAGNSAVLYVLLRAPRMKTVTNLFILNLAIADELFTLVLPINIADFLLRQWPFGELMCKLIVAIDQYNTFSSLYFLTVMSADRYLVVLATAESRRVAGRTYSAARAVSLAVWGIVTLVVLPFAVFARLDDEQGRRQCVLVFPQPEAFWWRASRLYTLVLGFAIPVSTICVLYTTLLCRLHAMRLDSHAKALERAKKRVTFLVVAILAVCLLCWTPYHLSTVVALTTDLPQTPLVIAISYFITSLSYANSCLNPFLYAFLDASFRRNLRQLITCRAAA
TRPML3 ag – human mucolipin-3 channel agonism | activation, % at 3 µM | 220,000 compounds, 0.29% hits | HEK293 TRPML3-YFP, Fluo-8 calcium fluorescence; 100% = the carbachol control signal;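 active = activation above its plate's cutoff, the mean activation of the plate's test wells plus 3 SD, cut at about 12% in these data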;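 also: 0% = DMSO only wells and 100% = carbachol wells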
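Test system: TRPML3-YFP stable HEK293 cells. Doses: single point at 3 µM. Incubation: dye loading 1 h 37 °C then 30 min ambient, 125 s read. Signal: Fluo-8 calcium dye fluorescence, ex 470-495, em 515-575 nm. Measure: percent activation from peak-to-basal fluorescence ratio, scaled between DMSO and carbachol.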
zfTRPN1 agonist – zebrafish TRPN1 (NompC) channel agonism. AID 1424. activation, % at 3 µM. 220,000 compounds, 0.18% hits. HEK293 zebrafish TRPN1-YFP, Fluo-8 calcium fluorescence; 100% = response to 87 µM carbachol;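 active = activation above its plate's cutoff, the mean activation of test wells on that plate plus 3 SD, cut at about 19% in these data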;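 also: 0% = DMSO alone and 100% = 87 µM carbachol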
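Assay system: Zebrafish TRPN1-YFP in HEK293 cells | Incubation: Dye loading 1 h at 37 °C, then 30 min room temperature | Measured by: Kinetic Fluo-8 fluorescence, ex 470-495, em 515-575 nm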
CHO parental Ca – counter-screen: ATP calcium response change in parental CHO cells | AID 463079 | 330,000 compounds, 0.63% hits | inhibition, % at 5.6 µM | parental CHO-K1, ATP-induced calcium, Fluo-8 fluorescence;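 active = inhibition above that plate's mean sample inhibition plus 3 SD, cut at about 26% in these data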;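 also: 0% = ATP-challenged DMSO wells and 100% = DMSO wells without ATP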
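Test system: untransfected parental CHO cell line. Compound: one dose, 5.6 µM nominal. Detection: intracellular calcium via Fluo-8 no-wash fluorescent dye. Measure: % inhibition. Benchmarks: ATP-challenged DMSO wells low, unchallenged DMSO wells high.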
OX1R antag-2 – blocks the human orexin 1 receptor. inhibition, % at 6.6 µM. O43613. 330,000 compounds, 1.8% hits. OX1R-expressing cells, FRET antagonist read-out; in the data active = inhibition mostly above about 38%, no sharp cut-off; inactive = mostly below about 40%;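 also: 0% = agonist challenge alone and 100% = reference antagonist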
OX1R Fluo8 conf – OX1R (human) antagonism, confirmed | shares compounds with OX1R antag-1 | CHO/OX1R cells, orexin A calcium Fluo-8 fluorescence | inhibition, % at 5 µM | 1,100 compounds, 38% hits | AID 492963; in the data active = inhibition above about 29%;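 also: 0% = agonist challenge alone and 100% = reference antagonist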
CHO Ca triplic – counter-screen: parental CHO calcium response change, triplicate | shares compounds with OX1R antag-1 | parental CHO-K1, ATP-induced calcium, Fluo-8 fluorescence | inhibition, % at 5.6 µM | 1,100 compounds, 9.3% hits;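 active = inhibition above a per-plate limit, the mean inhibition of that plate's test compounds plus 3 SD, cut at about 25% in these data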;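 also: 0% = ATP challenge with DMSO and 100% = DMSO without ATP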
Active calls of the source: *; x = not tested or not shown. Hits are enriched below; roughly 3.2% of the tested compounds scored in any of these assays.

SMILES | OX1R antag-1 | GPR7 antagonist | TRPML3 ag | zfTRPN1 agonist | CHO parental Ca | OX1R antag-2 | OX1R Fluo8 conf | CHO Ca triplic
CCn1nc(C(=O)Nc2cccc3ccccc23)c(Cl)c1Cl | 35 | -2 | -1 | -1 | -25 | 20 | -12 | -21
CCOC(=O)CC(=O)CSc1ncnc2c1oc1ccccc12 | 33 | -14 | 1 | 0 | -22 | -90 | 14 | 2
CCC(C)CCN1C(Nc2ccccc2)=NC[C@@H]1C (stereo partly specified) | -10 | 0 | x | x | -19 | 23 | x | x
OCCN(CC(O)Cn1ccc2ccccc21)CC(O)Cn1ccc2ccccc21 (stereo unspecified) | 39 | 10 | 3 | 3 | 19 | 11 | 15 | 5
Cc1ccccc1-n1nnnc1SCc1csc(-c2ccccc2)n1 | 31 | 12 | 1 | 2 | 6 | 53 | 19 | -14
O=C(CSC1=Nc2ccccc2C2CC=NN12)NCc1ccco1 (stereo unspecified) | 57* | x | x | x | -4 | 33 | 24 | 4
Cc1ncsc1CCOC(=O)c1ccc(N2CCOCC2)c([N+](=O)[O-])c1 | 34 | -15 | 4 | 7 | 18 | 53 | 13 | 21
O=C1NC(CCc2ccccc2)C(=O)N1CCOc1ccccc1 (stereo unspecified) | -22 | -2 | 0 | 1 | -20 | 16 | x | x
Cc1ncc(CO)c2c1Oc1nc(-c3ccccc3F)nc(SCC(=O)N(C)c3ccccc3)c1C2 | 31 | -11 | x | x | -4 | 31 | 17 | -16
CN(C)S(=O)(=O)c1ccc(N2CCCC2)c(C(=O)Nc2ccccc2Br)c1 | -33 | x | x | x | -11 | 17 | x | x
CN1CCC/C1=C1/C(=O)N(c2ccccc2)N=C1NC(=O)Nc1cccc(Cl)c1 | -1 | -1 | 0 | 1 | -9 | 10 | x | x
COc1ccc(CC(=O)NCc2nn(-c3ccccc3)nc2C)cc1OC | -30 | -16 | 0 | 1 | -26 | 13 | x | x
C[C@@H](CSc1ccc(Br)cc1)CN1CC[C@H](NC(=O)OCc2ccccc2)CCC1=O | 53* | x | x | x | 18 | 0 | -4 | 0
CNc1cc(CSC)nc(SCc2ccc(Cl)cc2Cl)n1 | 53* | -11 | -1 | 0 | -12 | 36 | 3 | -9
COc1ccc(-c2cc(-c3ccc(OC)c(OC)c3)n[nH]2)c(O)c1 | 35 | 6 | 0 | -1 | 19 | 40 | 4 | -11
CC(C)(C)c1ccc(C2SCC(=O)N2c2cccc(C(=O)O)c2)cc1 (stereo unspecified) | 2 | 22 | x | x | -1 | 17 | x | x
C=CCn1c(SCC(=O)Nc2sccc2C(N)=O)nc2ccc(Cl)cc2c1=O | 53* | 2 | 0 | 2 | 9 | 46 | 16 | 8
CCc1ccccc1N1CC(C(=O)Nc2cc(C)on2)CC1=O (stereo unspecified) | -12 | 3 | x | x | 2 | 21 | x | x
COc1ccc2c(COC(=O)c3cccc(S(=O)(=O)NCC(C)C)c3)cc(=O)oc2c1 | 46* | 9 | x | x | 15 | 34 | 42* | 5
Cc1cccc(NS(=O)(=O)c2cccc(C(=O)N3CCCC(C(F)(F)F)C3)c2)c1 (stereo unspecified) | -5 | x | x | x | -23 | 6 | x | x
CN(Cc1ccccc1)S(=O)(=O)c1ccc2c(c1)n(C)c(=O)c(=O)n2C | 32 | -9 | 0 | 2 | 4 | 19 | 1 | 20
Cc1cccc2sc(NC(=O)CCNS(=O)(=O)c3cccs3)nc12 | 31 | 2 | 1 | 2 | 20 | 39 | 17 | 4
O=C(Nc1ccc(S(=O)(=O)N2CCc3ccccc32)cc1)c1ccc2c(c1)OCO2 | 25 | -2 | 0 | 1 | 19 | 20 | 10 | 8
Cc1cc(C)nc(/N=C(\N)Nc2ccc(F)c([N+](=O)[O-])c2)n1 | 25 | -12 | 2 | 6 | 12 | 29 | 40* | 8
O=C(NCCN1C(=O)S/C(=C\c2ccccc2)C1=O)c1cc(S(=O)(=O)N2CCOCC2)c(Cl)cc1Cl | 30 | -4 | 0 | -1 | 19 | 34 | 59* | 4
SMILES | OX1R antag-1 | GPR7 antagonist | TRPML3 ag | zfTRPN1 agonist | CHO parental Ca | OX1R antag-2 | OX1R Fluo8 conf | CHO Ca triplic
Cc1nn(-c2ccccc2)c(C)c1NC(=O)COC(=O)c1cc(Br)ccc1O | -4 | x | x | x | -2 | 39 | x | x
O=C(OCc1cccc([N+](=O)[O-])c1)c1cc2ccccc2oc1=O | 45 | -14 | x | x | -12 | 9 | -7 | 0
CCOCCn1c(SC(C)C(C)=O)nc2c1c(=O)[nH]c(=O)n2C (stereo unspecified) | -17 | -20 | 1 | 1 | 4 | 2 | x | x
CCCC(=O)Nc1ccc(Sc2ccc([N+](=O)[O-])cc2)cc1 | 38 | 18 | 1 | 3 | 25 | 49 | 9 | 10
O=C(COc1ccccc1F)Nc1nnc(C2CCCC2)s1 | -23 | 4 | x | x | -24 | 3 | x | x
O=C(Nc1cccc(Cl)c1)Nc1ccc2c(c1)OCO2 | 32 | -11 | 5 | 4 | 15 | 69 | 9 | 6
CCOC(=O)NC(c1ccc(C(C)C)cc1)C(Cl)(Cl)Cl (stereo unspecified) | 42* | -10 | 1 | -1 | -4 | 54 | 10 | -2
Cc1cccc(OCC(=O)Nc2ccc(N3CCN(C(=O)c4ccco4)CC3)cc2)c1 | 53* | 9 | 3 | 6 | 15 | 20 | 50* | 51*
COc1cc(CN2CC(=O)N(c3ccccc3Cl)C2=S)cc(OC)c1OC | 39 | -15 | x | x | 1 | 39 | 68* | 1
O=C1c2ccccc2C(=O)N1CCCCN(C(=O)c1cc([N+](=O)[O-])ccc1Cl)c1ccc(Cl)cc1 | -20 | -2 | 0 | 1 | -11 | 1 | x | x
Cc1ccc(NC(=O)C2CCCN(S(=O)(=O)c3cccc4cccnc34)C2)cc1 (stereo unspecified) | -39 | 6 | x | x | -30 | 23 | x | x
Cc1ccc(C)n1-c1nn(S(=O)(=O)c2cccc3cccnc23)c2cccc(F)c12 | 39* | -19 | 0 | 0 | -19 | 71 | 30* | -8
OCc1cc(-c2ccccn2)no1 | -13 | x | x | x | -1 | 28 | x | x
CC1(C)C[C@H]2C3=CCC4[C@@]5(C)CC[C@H](O[C@@H]6O[C@H](C(=O)O)[C@@H](O)[C@H](O)[C@H]6O)[C@@](C)(CO)C5CC[C@@]4(C)[C@]3(C)C[C@H](O)[C@@]2(CO)[C@@H](O)[C@@H]1O (stereo partly specified) | -16 | x | x | x | -11 | 3 | x | x
COc1ccc(N(CC(=O)N/N=C/c2ccccc2F)S(=O)(=O)c2ccccc2)cc1 | -32 | -6 | x | x | -26 | -3 | x | x
CCN(CC)C(=O)C1c2ccccc2Oc2ccccc21 | 24 | -1 | x | x | 13 | 31 | -7 | -6
COc1cccc(C=Nc2ccc(N3CCOCC3)cc2)c1O | -32 | -15 | x | x | -14 | 4 | x | x
CC1=CC(=O)c2c(O)ccc(O)c2C1=O | -5 | 3 | 0 | -2 | 2 | 9 | x | x
O=S(=O)(NCc1csc(-c2cccnc2)n1)c1cccs1 | -6 | 3 | 0 | 1 | -11 | 28 | x | x
N#CCC(CNc1ncc(C(F)(F)F)cc1Cl)OC(=O)c1c(F)cccc1F (stereo unspecified) | 46 | -8 | 0 | -2 | -24 | 25 | 18 | -10

Source: PubChem BioAssay (The Scripps Research Institute Molecular Screening Center)
